Experimental data collected from several papers.
Lines come from different studies, so protocols differ.

SMILES	host	sample	route	dose	setting	endpoint	result
N=c1c2c(-c3ccccc3)c(-c3ccccc3)n(Cc3ccccc3)c2ncn1[C@H]1CC[C@H](O)CC1	male beagle dog	plasma	oral	1 mg/kg	single dose	Cmax	81.5 ng/mL
CCN(CC)CCCC[C@H](NC(=O)[C@H](CC(C)C)NC(=O)[C@H](C)NC(=O)[C@H](Cc1ccccc1)NC(=O)c1ccc(C(C)(C)C)cc1)C(=O)N[C@@H](CO)C(=O)OC	male Swiss mouse	blood	intravenous	3 mg/kg		C0	10900 ng/mL
CN[C@H](CC(C)C)C(=O)N[C@H]1C(=O)N[C@@H](CC(N)=O)C(=O)N[C@H]2C(=O)NC3C(=O)N[C@H](C(=O)N[C@H](C(=O)NCCC[N+](C)(C)C)c4cc(O)cc(O)c4-c4cc3ccc4O)[C@H](O)c3ccc(c(Cl)c3)Oc3cc2cc(c3OC2OC(CO)C(O)[C@H](O)[C@@H]2O[C@H]2CC(C)(NCc3ccc(-c4ccc(Cl)cc4)cc3)[C@H](O)[C@H](C)O2)Oc2ccc(cc2Cl)[C@H]1O (some centres unmarked)	mouse	plasma	intravenous	10 mg/kg		clearance	2 mL/min/kg
NC(=O)[C@@H]1CC(F)(F)CN1C(=O)c1ccc(N2CC(F)(F)C2)c(OCC2CC2)n1	C57BL/6 mouse	plasma	intravenous			clearance	28.5 mL/min/kg
Cl.Cl.O=C(CCN1CCCCC1)c1ccc(-c2ccc(C(=O)CCN3CCCCC3)cc2)cc1	Sprague-Dawley rat	plasma	oral	100 mg/kg		Tmax	45 min
C[C@]12CC[C@H](O)CC1=CC[C@@H]1[C@@H]2CC[C@]2(C)C(n3cnc4ccccc43)=CC[C@@H]12.Cl	mouse	plasma	intravenous	1 mg/kg		C0	98.3 ng/mL
Cc1nonc1Cn1nnc2c(N3CC[C@H](O)C3)nc(C(C)(C)C)nc21	C57BL/6 mouse	plasma	intravenous			clearance	29.9 mL/min/kg
CCC[C@@](N)(CO)CCc1ccc(OCCCCCC(C)C)cc1	dog	plasma	oral	20 mg/kg	fasted	Cmax	669 nM
C[C@]12CC[C@H](n3ccnc3)CC1=CC[C@@H]1[C@@H]2CC[C@]2(C)C(n3cnc4ccccc43)=CC[C@@H]12.Cl	male CD-1 mouse	plasma	intravenous	1 mg/kg		C0	544 ng/mL
NCC(=O)Nc1ccc(-n2nc(C(F)(F)F)cc2-c2ccc3c(ccc4ccccc43)c2)cc1	mouse	plasma	oral	80 mg/kg	single dose	CL/F	978 mL/min/kg
O=C(Nc1cccnn1)N1CCN([C@@H]2CCOc3cc(C(F)(F)F)ccc32)CC1	male Sprague-Dawley rat	plasma	oral	3 mg/kg		Tmax	40.2 min
